“And” between values parts separate entries of the source, which are not always exact repeats. Equal values may be shown once.
Key:
Vent(exo^−) polymerase [1] = target: T1, Vent(exo^−) polymerase (Thermococcus litoralis, UniProt P30317, D141A/DEL1082-1471/DEL495-1032/E143A); conditions: cited from earlier work
T1 sequence (P30317 with tags, fused parts or gaps D141A/E143A/DEL495-1032/DEL1082-1471): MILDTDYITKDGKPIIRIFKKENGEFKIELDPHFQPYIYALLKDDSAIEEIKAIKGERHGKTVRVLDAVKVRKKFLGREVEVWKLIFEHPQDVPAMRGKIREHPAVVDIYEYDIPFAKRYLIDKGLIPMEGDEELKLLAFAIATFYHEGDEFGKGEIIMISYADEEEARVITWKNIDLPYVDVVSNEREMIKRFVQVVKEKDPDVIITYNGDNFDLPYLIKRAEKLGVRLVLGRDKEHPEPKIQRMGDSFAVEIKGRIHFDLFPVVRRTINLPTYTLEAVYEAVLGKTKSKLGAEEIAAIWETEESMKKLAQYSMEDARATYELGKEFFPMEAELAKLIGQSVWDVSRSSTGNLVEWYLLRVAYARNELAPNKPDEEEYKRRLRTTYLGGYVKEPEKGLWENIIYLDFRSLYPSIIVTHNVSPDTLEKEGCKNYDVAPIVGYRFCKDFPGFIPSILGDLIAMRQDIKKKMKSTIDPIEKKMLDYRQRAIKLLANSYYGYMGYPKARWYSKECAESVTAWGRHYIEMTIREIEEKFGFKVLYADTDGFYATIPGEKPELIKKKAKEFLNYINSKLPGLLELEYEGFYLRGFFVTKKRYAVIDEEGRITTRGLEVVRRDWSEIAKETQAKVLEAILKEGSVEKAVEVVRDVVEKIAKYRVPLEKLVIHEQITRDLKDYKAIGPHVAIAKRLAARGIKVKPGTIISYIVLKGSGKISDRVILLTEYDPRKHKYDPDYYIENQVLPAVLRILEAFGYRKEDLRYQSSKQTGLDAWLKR

Vent(exo^−) polymerase [2] = target: T1, Vent(exo^−) polymerase; assay: Nucleotide selectivity; type: biochemical; conditions: each mismatch combination
How it was run: (§1)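 Base discrimination was measured by PEP assay. OligoTemplate-4 was replaced with 40 nM oligoTemplate-2 or oligoTemplate-5 to give mismatched template bases. For the T—G mismatch, 5 nM BODIPY-FL primer-3 was hybridised to 40 nM oligoTemplate-8. The selectivity ratio is the mismatched IC50 divided by the matched IC50.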

Vent(exo^−) polymerase [3] = target: T1, Vent(exo^−) polymerase; assay: PCR of TCF1 exons 2 and 10 with TTP or HOMedUTP; type: biochemical; conditions: 200 μM each dNTP
How it was run: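 Human genomic DNA (~50 ng) was amplified with 0.4 µM primer pairs and one unit of Vent(exo−). Buffer was 1× ThermoPol (20 mM Tris–HCl pH 8.8, 2 mM MgSO4, etc.) with 1 M betaine. dATP, dCTP and dGTP were at 200 μM each, with TTP or HOMedUTP. Cycling: 95°C 4 min; 35× (95°C 30 s, 59°C 30 s, 72°C 90 s); 72°C 7 min. Expected products: 602 bp (exon 2) and 670 bp (exon 10).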

Therminator polymerase [4] = target: T2, Therminator polymerase (Thermococcus sp., UniProt Q56366, A485L/D141A/E143A); assay: Nucleotide selectivity; type: biochemical
T2 sequence (Q56366 1-775 D141A/E143A/A485L): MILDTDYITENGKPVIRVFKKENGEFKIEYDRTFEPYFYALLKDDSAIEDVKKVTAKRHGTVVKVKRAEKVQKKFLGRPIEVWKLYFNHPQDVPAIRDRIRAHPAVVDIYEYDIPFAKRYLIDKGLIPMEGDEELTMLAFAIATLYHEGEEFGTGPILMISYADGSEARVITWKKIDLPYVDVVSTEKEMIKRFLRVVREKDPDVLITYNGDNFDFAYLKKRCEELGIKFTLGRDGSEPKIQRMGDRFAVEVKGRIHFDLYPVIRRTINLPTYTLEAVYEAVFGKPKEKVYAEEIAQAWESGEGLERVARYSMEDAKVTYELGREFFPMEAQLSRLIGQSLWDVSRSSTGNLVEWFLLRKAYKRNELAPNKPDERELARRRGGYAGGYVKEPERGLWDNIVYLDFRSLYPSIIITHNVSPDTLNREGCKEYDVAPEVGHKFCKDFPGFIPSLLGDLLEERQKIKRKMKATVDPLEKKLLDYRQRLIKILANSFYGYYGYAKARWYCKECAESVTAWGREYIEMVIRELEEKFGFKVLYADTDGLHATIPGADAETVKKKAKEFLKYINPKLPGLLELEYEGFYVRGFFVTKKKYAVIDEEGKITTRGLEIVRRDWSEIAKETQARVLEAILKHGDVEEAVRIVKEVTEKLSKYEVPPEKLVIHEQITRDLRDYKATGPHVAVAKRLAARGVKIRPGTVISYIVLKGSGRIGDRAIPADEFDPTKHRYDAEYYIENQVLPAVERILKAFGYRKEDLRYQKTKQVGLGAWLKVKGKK
How it was run: as §1

Vent(exo^−) polymerase [5] = target: T1, Vent(exo^−) polymerase; assay: Weighted-sum assay for termination; type: biochemical; conditions: nucleotide at 3 μM (∼1000× IC50), oligoTemplate-7
[6] = Photochemical cleavage studies; type: physicochemical; conditions: 50 mM NaN3; 365 nm UV; incorporated in primer-1/oligoTemplate-4
How it was run: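 Analogs (100 nM final) were incorporated as in PEP on BODIPY-FL primer-1/oligoTemplate-4 (10 nM/80 nM). Reactions were quenched in FBD solution (20% formamide, 10 mM Na2EDTA pH 8.0, Blue Dextran) or 50 mM sodium azide. Samples were irradiated at 365 nm for various times, then iced, mixed with formamide stop solution and run on an AB 377 sequencer. DT50 is the time for 50% cleavage, from triplicates ± 1 SD.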

Therminator polymerase [7] = target: T2, Therminator polymerase; assay: Weighted-sum assay for termination; type: biochemical; conditions: nucleotide at 3 μM (∼1000× IC50), oligoTemplate-7
TaqFS polymerase = TaqFS polymerase (Thermus aquaticus, UniProt P19821, F667Y/G46D); assay: PEP; type: biochemical; conditions: TaqFS; Not Active = no visible +1 band in 377 gel image at 100 μM
How it was run: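 Polymerase end-point assay for single-base incorporation. 5 nM BODIPY-FL-labelled primer-1 was hybridised to 40 nM oligoTemplate-4, with the interrogation base complementary to dU. Absence of a +1 band on the 377 gel image at 100 μM counts as not active. IC50 was averaged from triplicates ± 1 SD. Incorporation bias is the analog IC50 divided by the natural-nucleotide (HOMedUTP) IC50.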

Therminator polymerase [8] = target: T2, Therminator polymerase; assay: Ten cycle CRT sequencing; type: biochemical; conditions: 3 μM; UV cleavage in 50 mM sodium azide
How it was run: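 Biotinylated oligoTemplate-7 was bound to streptavidin M-270 beads with BODIPY-FL primer-2S, then preloaded with 0.5 U Therminator in 1× ThermoPol on ice for 5 min. Each cycle: incorporation at 65°C for 5 min, W10 washes, then 365 nm UV (~0.7 W/cm2, 4× 1 min) in 50 mM azide and ThermoPol washes. After ten cycles, products were run on a 10% polyacrylamide gel (377). Band quantification gave cycle efficiency (incorporation × cleavage) and dephasing (%n–2, %n–1, %n+1).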

Sequence of TaqFS polymerase (P19821 whole entry G46D/F667Y): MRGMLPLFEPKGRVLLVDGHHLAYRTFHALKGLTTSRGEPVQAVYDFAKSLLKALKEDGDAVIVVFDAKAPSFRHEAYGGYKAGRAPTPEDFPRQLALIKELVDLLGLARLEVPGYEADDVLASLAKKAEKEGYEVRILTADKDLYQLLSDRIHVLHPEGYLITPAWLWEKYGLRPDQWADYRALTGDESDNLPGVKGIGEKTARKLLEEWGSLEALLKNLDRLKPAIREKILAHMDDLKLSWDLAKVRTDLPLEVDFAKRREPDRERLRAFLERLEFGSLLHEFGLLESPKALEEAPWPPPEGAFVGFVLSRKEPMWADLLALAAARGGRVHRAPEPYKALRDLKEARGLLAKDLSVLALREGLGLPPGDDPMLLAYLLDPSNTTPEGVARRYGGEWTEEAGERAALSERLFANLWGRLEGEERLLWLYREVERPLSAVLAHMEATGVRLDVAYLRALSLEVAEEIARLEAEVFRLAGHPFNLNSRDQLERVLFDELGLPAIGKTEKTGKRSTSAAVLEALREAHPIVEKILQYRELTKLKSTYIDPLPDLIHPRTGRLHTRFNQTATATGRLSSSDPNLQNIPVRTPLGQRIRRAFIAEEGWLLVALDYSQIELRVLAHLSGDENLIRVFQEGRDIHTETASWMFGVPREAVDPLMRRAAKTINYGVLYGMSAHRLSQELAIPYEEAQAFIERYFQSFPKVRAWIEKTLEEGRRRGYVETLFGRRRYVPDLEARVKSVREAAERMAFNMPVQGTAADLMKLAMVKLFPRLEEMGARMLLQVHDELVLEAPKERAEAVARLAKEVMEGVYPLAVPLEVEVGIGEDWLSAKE

Structure (SMILES) | Selectivity ratios / mismatch discrimination (in words) (Therminator polymerase [4]) | Weighted-sum value (Vent(exo^−) polymerase [5]) | DT50 values (time at which 50% of 2-nitrobenzyl groups were photochemically cleaved) [6] | Weighted-sum value (Therminator polymerase [7]) | further results
C=CCO[C@H]1C[C@H](n2cnc3c(N)ncnc32)O[C@@H]1COP(=O)(O)OP(=O)(O)OP(=O)(O)O [3′-O-allyl-dATP] |  |  |  |  | Incorporation by polymerase (in words) (Vent(exo^−) polymerase [1]): not efficiently incorporated
O=c1[nH]c(=O)n([C@H]2C[C@H](O)[C@@H](COP(=O)(O)OP(=O)(O)OP(=O)(O)O)O2)cc1CO [HOMedUTP, 5-hydroxymethyl-2′-deoxyuridine triphosphate] |  |  |  |  | Selectivity ratio (mismatched IC50/matched IC50) (Vent(exo^−) polymerase [2]): greater than three orders of magnitude; PCR product yield and size, HOMedUTP in place of TTP (Vent(exo^−) polymerase [3]): Comparable yields and product size
Cc1cn([C@H]2C[C@H](O)[C@@H](COP(=O)(O)OP(=O)(O)OP(=O)(O)O)O2)c(=O)n(Cc2ccccc2[N+](=O)[O-])c1=O [T.I, N^3-(2-Nitrobenzyl)-thymidine-5’-triphosphate] | indiscriminately against all mismatched template bases |  |  |  | 
CC(C)[C@H](OCc1cn([C@H]2C[C@H](O)[C@@H](COP(=O)(O)OP(=O)(O)OP(=O)(O)O)O2)c(=O)[nH]c1=O)c1ccccc1[N+](=O)[O-] [dU.IV, 5-[(S)-1-(2-Nitrophenyl)-2-methyl-propyloxy]methyl-2'-deoxyuridine-5’-triphosphate] | almost three orders of magnitude | 1.7 and 1.7 ± 0.1 | 1.8 s and 1.8 ± 0.1 s | 1.9 and 1.9 ± 0.2 | 
CC(C)(C)[C@H](OCc1cn([C@H]2C[C@H](O)[C@@H](COP(=O)(O)OP(=O)(O)OP(=O)(O)O)O2)c(=O)[nH]c1=O)c1ccccc1[N+](=O)[O-] [dU.V, 5-[(S)-1-(2-nitrophenyl)-2,2-dimethyl-propyloxy]methyl-2'-deoxyuridine-5’-triphosphate] | almost three orders of magnitude | 1.0 and 1.0 ± 0.0 | 1.3 s and 1.3 ± 0.1 s | 1.0 and 1.0 ± 0.0 | IC50 values (activity in words) (TaqFS polymerase): not incorporated; Overall signal of reaction products over the 10 CRT cycles (Therminator polymerase [8]): remained relatively constant

Reference: article PMC3064798 (Nucleic Acids Research, 2011)
